# EBI2 antag – EBI2 (human) antagonism. inhibition, % at 5 µM. hit rate 0.81% among 360,000. EBI2 beta-arrestin recruitment, luminescence, 7a,25-OHC stimulated. P32249; in the data active = inhibition above about 38%;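 note: enzyme fragment complementation signal reports receptor beta-arrestin coupling in cells; 0% = agonist plus DMSO wells and 100% = wells without agonist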
# HTR2A ag – agonists of mouse serotonin 5-HT2A receptor (HTR2A); P35363; activation, % at 7.6 µM; CHO-K1 mHTR2A beta-arrestin complementation, luminescence; percent of 30 µM serotonin response; hit rate 0.66% among 360,000;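 active = activation above a run cutoff, the mean activation of all tested compounds plus 3 SD, cut at about 14% in these data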;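 note: 0% = plate median of compound wells and 100% = 30 µM serotonin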
# Target sequence (P35363 whole entry, looked up): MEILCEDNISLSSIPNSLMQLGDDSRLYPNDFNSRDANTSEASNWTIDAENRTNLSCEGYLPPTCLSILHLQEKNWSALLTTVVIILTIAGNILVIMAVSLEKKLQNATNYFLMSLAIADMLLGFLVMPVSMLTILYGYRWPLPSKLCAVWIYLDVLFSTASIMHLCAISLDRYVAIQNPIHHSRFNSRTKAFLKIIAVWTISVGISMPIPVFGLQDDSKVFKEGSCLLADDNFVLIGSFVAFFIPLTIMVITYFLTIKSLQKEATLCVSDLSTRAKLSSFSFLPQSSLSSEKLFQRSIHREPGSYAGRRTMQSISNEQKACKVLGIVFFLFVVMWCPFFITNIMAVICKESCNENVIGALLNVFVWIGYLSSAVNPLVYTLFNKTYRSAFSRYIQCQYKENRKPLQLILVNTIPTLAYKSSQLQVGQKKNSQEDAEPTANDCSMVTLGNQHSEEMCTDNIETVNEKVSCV
# CXCR6 block – blocks human CXCR6 beta-arrestin recruitment; inhibition, % at 20 µM; hit rate 0.36% among 360,000; CHO-K1 PathHunter CXCR6 beta-arrestin, luminescence; in the data active = inhibition above about 34%, passing the limit was not always enough;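 note: antagonist mode with CXCL16 agonist at 10 nM final; 0% = 10 nM CXCL16 with DMSO and 100% = unstimulated wells without agonist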
# APJ agonist – activates the human apelin receptor APJ; CHO-K1 APJ PathHunter beta-arrestin, luminescence; 0% DMSO wells, 100% apelin; hit rate 0.11% among 330,000; AID 2520; activation, % at 20 µM; P35414;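 active = activation more than six SD over the plate average, tested at 20 µM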;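 note: 0% = DMSO alone and 100% = apelin-13 at 10 nM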
#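 system = engineered CHO-K1 APJ arrestin reporter cells | input = 1000 cells per well | timing = overnight seeding, 90 min compound at 25 °C, 1 h detection | measured by = enzyme-fragment complementation luminescence | read-out = beta-arrestin recruitment to APJ as agonist activity, luminescent signal | control set = negative DMSO alone, positive Apelin-13 at 10 nM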
# APJ antag – antagonists of human APJ apelin receptor | P35414 | CHO-K1 APJ beta-arrestin complementation, luminescence | inhibition, % at 20 µM | hit rate 0.32% among 330,000 | AID 2521;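 active = inhibition above about 40% at 20 µM, limit read from the data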;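 note: cells challenged with 10 nM apelin-13 agonist together with compound; plate controls were apelin-13 plus DMSO wells for no effect and DMSO wells lacking apelin-13 for full effect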
# CCR6 antagonist – CCR6 (human) receptor antagonism; P51684; CHO-K1 CCR6 PathHunter beta-arrestin, luminescence, CCL20-stimulated; hit rate 0.49% among 340,000; inhibition, % at 20 µM; AID 493098;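 active = compounds whose inhibition of the agonist-driven luminescence signal at 20 µM reaches about 50%, limit read from the data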;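 note: cells stimulated with CCL20 at 14 nM final; plate controls were DMSO with CCL20 for no effect and DMSO without agonist for full effect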
# EBI2 antag conf – confirmation of human EBI2 receptor antagonists; shares compounds with EBI2 antag; EBI2 beta-arrestin luminescence, 7a,25-OHC antagonism; inhibition, % at 5 µM; hit rate 29% among 2,400;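 active = inhibition of at least 50%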
# EBI2 agonist – counter-screen for EBI2 antagonists: EBI2 agonist activity; shares compounds with EBI2 antag; 2,400 tested, under 10 active; activation, % at 5 µM; EBI2-expressing cells, agonist mode, luminescence, 60 min; 0% vehicle, 100% 7α,25-dihydroxycholesterol control; AID 652000;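 active = activation of at least 50%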
# bGal cs – inhibits E. coli beta-galactosidase, counter-screen for EBI2 antagonists | shares compounds with EBI2 antag | purified beta-galactosidase, luminescent Galacton Star, 15 min | inhibition, % at 5 µM | hit rate 1% among 2,400;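 active = replicate-average signal at least 3 plate SD below neutral wells, shown as high inhibition, flagging enzyme-inhibiting false positives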;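 note: 0% = DMSO wells with enzyme and 100% = wells lacking enzyme; higher means stronger loss of beta-gal luminescence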
# An asterisk follows results filed as active; nt = no result shown. Rows were chosen to be rich in hits. Some 2.1% of all compounds tested hit in one or more screens of this group.
SMILES,EBI2 antag,HTR2A ag,CXCR6 block,APJ agonist,APJ antag,CCR6 antagonist,EBI2 antag conf,EBI2 agonist,bGal cs
Cc1ccc(-c2nnc(/C=C/c3ccccc3)o2)cc1,49*,3,0,-1,-9,12,30,-1,-14
O=C(/C=C/c1cccs1)N1CCN(c2ccccc2F)CC1,50*,-5,8,-3,-19,4,52*,0,7
COc1ccc(OCC(=O)N2CCC(Cc3ccccc3)CC2)cc1,92*,4,5,-2,11,10,77*,2,1
O=[N+]([O-])c1cc(S(=O)(=O)N2CCCC2)ccc1NN=C1CCCCC1,1,-3,6,1,-3,7,nt,nt,nt
Cc1cc(C)cc(C(=O)O/N=C(\N)c2ccc(Br)cc2)c1,22,1,-8,6,-38,2,nt,nt,nt
O=C(c1cc(-c2ccccc2)on1)N1CCN(Cc2ccc3c(c2)OCO3)CC1,50*,-2,-4,1,15,5,7,1,4
Cc1ccc(S(=O)(=O)CCC(=O)OCC(=O)c2ccc(F)cc2)cc1,-4,-2,1,-5,-46,7,nt,nt,nt
COc1ccc(-n2c(-c3ccco3)nc3c(cnn3-c3ccc(C)cc3)c2=O)cc1,43*,3,7,1,8,4,38,0,0
S=c1[nH]nc(-c2cc(-c3ccccc3)n[nH]2)n1/N=C/c1c(Cl)cccc1Cl,44*,4,5,-1,-6,13,65*,-1,0
O=C(/C=C/c1cn(-c2ccccc2)nc1-c1cccnc1)c1ccco1,44*,-2,8,1,-4,14,65*,3,2
CC1=NOC(=O)/C1=C\c1ccc(-c2ccc(Br)cc2C(=O)O)o1,-3,1,8,0,-15,5,nt,nt,nt
CSc1ccc(C2=CC(=O)C[C@H](c3ccc(Cl)cc3)C2)cc1,67*,-2,6,-4,3,17,52*,2,5
CC[C@H]1c2[nH]c3ccccc3c2C[C@@H]2C(=O)N(c3ccc(F)cc3)C(=O)N21,49*,0,-10,-2,-77,9,10,0,-10
Cc1cc(C)c(S(=O)(=O)N2CCN(C(=O)c3ccc(-n4cncn4)c([N+](=O)[O-])c3)CC2)c(C)c1,72*,10,-10,5,-57,-3,35,-1,-8
Cc1ccc(CC(=O)N2CC(C)OC(C)C2)cc1 (configuration not stated),6,-2,6,-1,16,-6,nt,nt,nt
O=C(NCCCc1ccccc1)C1CCC(=O)N(Cc2ccc(Cl)cc2)C1 (configuration not stated),35,-8,-2,0,3,5,nt,nt,nt
CCCCSc1nc(O)c(C2OC(=O)c3c2ccc(OC)c3OC)c(=O)n1-c1ccccc1 (configuration not stated),-3,-2,15,-4,-12,18,nt,nt,nt
O=C(Nc1cccc(-c2nnc(-c3ccco3)o2)c1)C(c1ccccc1)c1ccccc1,77*,3,8,-6,2,11,43,2,5
CCOCCCNS(=O)(=O)c1ccc(NC(=O)C2CC(=O)N(c3ccc(C)cc3)C2)cc1 (configuration not stated),65*,-3,-4,-2,3,20,39,-2,-12
O=C(CCNS(=O)(=O)c1ccccc1C(F)(F)F)NCC(c1ccco1)N1CCCCC1 (configuration not stated),-7,6,-8,-6,10,16,nt,nt,nt
COc1ccccc1N1CCN(C(=O)c2cc(-c3cccs3)on2)CC1,67*,-6,-4,-2,-12,-2,52*,3,11
Cc1cc(C)c(Cn2cnc(-c3ccc([N+](=O)[O-])cc3)c2)c(C)c1,42,0,-4,-6,13,9,nt,nt,nt
O=S1(=O)c2ccccc2N=NN1Cc1ccc(Cl)c(Cl)c1,nt,nt,nt,6,-13,nt,nt,nt,nt
O=C(/C=C\c1cccs1)N1CCN(Cc2ccc3c(c2)OCO3)CC1,75*,-3,3,-1,3,-3,54*,0,4
Cc1cc(Oc2cnn(C(C)(C)C)c(=O)c2Cl)cc(C(C)C)c1,17,-1,1,-3,11,26,nt,nt,nt
SMILES,EBI2 antag,HTR2A ag,CXCR6 block,APJ agonist,APJ antag,CCR6 antagonist,EBI2 antag conf,EBI2 agonist,bGal cs
CC1Nc2ncnc(N3CCOCC3)c2N(Cc2ccccc2)C1=O (configuration not stated),-1,-1,8,-3,-32,0,nt,nt,nt
COc1ccc(NC(=O)c2cc(-c3ccc(C)o3)nc3ccccc23)c(OC)c1,-14,-1,10,-1,15,5,nt,nt,nt
CCOc1ccc(/C=C2\SC(N3CCCCC3)=NC2=O)cc1,74*,3,2,0,-1,2,50*,2,8
Cc1nc2c3cnn(-c4ccccc4)c3ncn2n1,-8,-2,0,-2,3,-8,nt,nt,nt
CC(=O)NCCc1nc2ccccc2n1CCOc1ccccc1,-6,-7,-5,-2,17,1,nt,nt,nt
CCOC(=O)c1c(NC(N)=O)sc(C)c1C,-6,2,-1,-3,-6,-8,nt,nt,nt
CCOc1ccc(C(=O)N2CCC(C(=O)c3ccc4c(c3)OCCO4)CC2)cc1,81*,3,0,0,-14,-1,56*,1,1
Nc1nc2c(s1)CC(c1ccccc1)CC2 (configuration not stated),3,2,-10,1,-10,-3,nt,nt,nt
Cc1cc(C)cc(NC(=O)CNC(c2ccccc2)c2ccccc2)c1,2,-6,7,-3,-2,15,nt,nt,nt
Cc1ccc(S(=O)(=O)N2CCN(CC(=O)N/N=C/C=C/c3ccccc3)CC2)cc1,43*,0,-1,0,-4,-5,31,0,9
Fc1ccc(-c2ccc(Nc3cccc(F)c3)nn2)cc1,17,-3,-5,-1,1,3,nt,nt,nt
COCCCNC(=O)c1nc2c(nnn2Cc2cc(C)ccc2C)c(=O)[nH]1,-3,1,0,-3,14,6,nt,nt,nt
CC(=O)c1ccc(N2CCN(C(=O)c3cc4c(C)nc5ccccc5c4o3)CC2)cc1,-2,1,-19,4,-13,-2,nt,nt,nt
COc1ccccc1N1CCN(C(=O)c2ccc3[nH]c(C)c(C)c3c2)CC1,76*,-3,3,-2,-14,10,45,0,-12

# Source: PubChem BioAssay (several laboratories)
